pIC50: −log10 of the molar value.
Experiments:
A-375 [1] = assay: Antiproliferative activity against human A375 cells at 0.14 ug/ml for 24 hrs by MTT assay; format: functional; conditions: A-375, 24 h
Method in brief: (§1)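 HEP-3B or A-375 cells were grown in DMEM with 10% FBS, 5% HBSS, penicillin, streptomycin and amphotericin B at 37 C and 5% CO2. Cells were seeded at 2 × 10^4 per well and preincubated for 24 h. They were then exposed to ten 1:3 serial dilutions from a top concentration of 100, made from 2% DMSO stocks. MTT was added for 3 h, formazan was dissolved in DMSO, and A550 was read. Wells were run in triplicate across three independent experiments. IC50 came from dose-response curves.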

A-375 [2] = assay: Antiproliferative activity against human A375 cells at 0.01 ug/ml for 24 hrs by MTT assay; format: functional; conditions: A-375, 24 h; method in brief: as §1
[3] = Antiproliferative activity against human Hep3B cells at 0.14 ug/ml for 24 hrs by MTT assay; format: functional, Hep 3B2; method in brief: as §1
A-375 (human melanoma) = assay: Antiproliferative activity against human A375 cells for 24 hrs by MTT assay; conditions: A-375, 24 h
A-375 [4] = assay: Antiproliferative activity against human A375 cells at 11.11 ug/ml for 24 hrs by MTT assay; format: functional; conditions: A-375, 24 h; method in brief: as §1
A-375 [5] = assay: Antiproliferative activity against human A375 cells at 33.33 ug/ml for 24 hrs by MTT assay; format: functional; conditions: A-375, 24 h; method in brief: as §1
[6] = Antiproliferative activity against human Hep3B cells at 0.02 ug/ml for 24 hrs by MTT assay; format: functional, Hep 3B2; method in brief: as §1
A-375 [7] = assay: Antiproliferative activity against human A375 cells at 0.05 ug/ml for 24 hrs by MTT assay; format: functional; conditions: A-375, 24 h; method in brief: as §1
[8] = Antiproliferative activity against human Hep3B cells at 11.11 ug/ml for 24 hrs by MTT assay; format: functional, Hep 3B2; method in brief: as §1
A-375 [9] = assay: Antiproliferative activity against human A375 cells at 3.7 ug/ml for 24 hrs by MTT assay; format: functional; conditions: A-375, 24 h; method in brief: as §1
[10] = Antiproliferative activity against human Hep3B cells at 0.41 ug/ml for 24 hrs by MTT assay; format: functional, Hep 3B2; method in brief: as §1
HEP-3B (human hepatoma) = assay: Antiproliferative activity against human Hep3B cells for 24 hrs by MTT assay
[11] = Antiproliferative activity against human Hep3B cells at 0.01 ug/ml for 24 hrs by MTT assay; format: functional, Hep 3B2; method in brief: as §1
A-375 [12] = assay: Antiproliferative activity against human A375 cells at 100 ug/ml for 24 hrs by MTT assay; format: functional; conditions: A-375, 24 h; method in brief: as §1
A-375 [13] = assay: Antiproliferative activity against human A375 cells at 0.41 ug/ml for 24 hrs by MTT assay; format: functional; conditions: A-375, 24 h; method in brief: as §1
[14] = Antiproliferative activity against human Hep3B cells at 0.05 ug/ml for 24 hrs by MTT assay; format: functional, Hep 3B2; method in brief: as §1
[15] = Antiproliferative activity against human Hep3B cells at 3.7 ug/ml for 24 hrs by MTT assay; format: functional, Hep 3B2; method in brief: as §1
A-375 [16] = assay: Antiproliferative activity against human A375 cells at 1.23 ug/ml for 24 hrs by MTT assay; format: functional; conditions: A-375, 24 h; method in brief: as §1
A-375 [17] = assay: Antiproliferative activity against human A375 cells at 0.02 ug/ml for 24 hrs by MTT assay; format: functional; conditions: A-375, 24 h; method in brief: as §1
[18] = Antiproliferative activity against human Hep3B cells at 1.23 ug/ml for 24 hrs by MTT assay; format: functional, Hep 3B2; method in brief: as §1
[19] = Retention time of compound by HPLC analysis; format: physicochemical
[20] = Antiproliferative activity against human Hep3B cells at 100 ug/ml for 24 hrs by MTT assay; format: functional, Hep 3B2; method in brief: as §1
[21] = Antiproliferative activity against human Hep3B cells at 33.33 ug/ml for 24 hrs by MTT assay; format: functional, Hep 3B2; method in brief: as §1

Structure (SMILES)	pIC50 (A-375 (human melanoma))	pIC50 (HEP-3B (human hepatoma))	inhibition at 0.14 µg/mL (A-375 [1])	inhibition at 0.01 µg/mL (A-375 [2])	inhibition at 0.14 µg/mL [3]	inhibition at 11.11 µg/mL (A-375 [4])	inhibition at 33.33 µg/mL (A-375 [5])	inhibition at 0.02 µg/mL [6]	inhibition at 0.05 µg/mL (A-375 [7])	inhibition at 11.11 µg/mL [8]	inhibition at 3.7 µg/mL (A-375 [9])	inhibition at 0.41 µg/mL [10]	inhibition at 0.01 µg/mL [11]	inhibition at 100 µg/mL (A-375 [12])	inhibition at 0.41 µg/mL (A-375 [13])	inhibition at 0.05 µg/mL [14]	inhibition at 3.7 µg/mL [15]	inhibition at 1.23 µg/mL (A-375 [16])	inhibition at 0.02 µg/mL (A-375 [17])	inhibition at 1.23 µg/mL [18]	further results
Cc1ccc2nc(C(=O)Nc3c(F)cc(-c4cccc(F)c4)cc3F)c(C)c(O)c2c1	< 4.00	4.04	1.06%	0.1%	2.34%	17.9%	26.5%	0.98%	0.96%	25.5%	16.2%	5.25%	0.22%	56.4%	1.35%	1.52%	19.2%	3.04%	0.38%	11.2%	Retention_time [19]: 8.8 min; inhibition at 100 µg/mL [20]: 68.3%; inhibition at 33.33 µg/mL [21]: 37.3%
Cc1c(C(=O)Nc2ccc(-c3ccccc3)cc2)nc2ccccc2c1C(=O)O	4.08	< 4.00	1.56%	-0.35%	0.03%	20.3%	25.6%	-0.35%	0.87%	3.25%	16.3%	0.98%	-0.68%	50.3%	2.38%	-0.12%	2.31%	7.65%	0.12%	1.25%	Retention_time [19]: 6.8 min; inhibition at 100 µg/mL [20]: 44.4%; inhibition at 33.33 µg/mL [21]: 11.2%
Cc1c(C(=O)Nc2c(F)cc(-c3cccc(F)c3)cc2F)nc2ccc(F)cc2c1O	< 4.00	4.19	0%	-0.35%	2.65%	16.2%	28.8%	0.35%	0.05%	31.3%	7.85%	4.85%	-0.12%	51.3%	0.86%	1.25%	22.3%	2.34%	-0.13%	15.3%	Retention_time [19]: 6.9 min; inhibition at 100 µg/mL [20]: 75.2%; inhibition at 33.33 µg/mL [21]: 41.2%
Cc1c(C(=O)Nc2c(F)cc(-c3cccc(F)c3)cc2F)nc2ccc(OC(F)(F)F)cc2c1O	4.07	4.42	0.06%	-0.68%	2.01%	11.3%	12.3%	0.67%	-0.13%	37.9%	2.06%	5.62%	0.32%	25.6%	1.02%	1.05%	26.4%	1.57%	-0.35%	17.2%	Retention_time [19]: 6.3 min; inhibition at 100 µg/mL [20]: 80.3%; inhibition at 33.33 µg/mL [21]: 41.2%
CCOc1ccc2nc(C(=O)Nc3c(F)cc(-c4cccc(F)c4)cc3F)c(C)c(O)c2c1	< 4.00	< 4.00	1.54%	0.23%	0.01%	15.3%	16.3%	-0.32%	1.02%	2.03%	4.56%	0.26%	-0.5%	37.9%	2.05%	-0.04%	1.56%	2.96%	0.68%	1.03%	Retention_time [19]: 7.2 min; inhibition at 100 µg/mL [20]: 33.2%; inhibition at 33.33 µg/mL [21]: 11.2%
Cc1c(-c2ccc(-c3ccccc3F)cc2)nc2ccc(F)cc2c1C(=O)O [BREQUINAR SODIUM]	4.99	5.09	3.48%	0.18%	4.52%	46.6%	59.7%	0.65%	2.65%	46%	33.2%	15.3%	0.23%	74.6%	18.4%	2.05%	34.2%	26.3%	1.02%	21.4%	inhibition at 100 µg/mL [20]: 68.3%; inhibition at 33.33 µg/mL [21]: 52.3%

Second part, led by results:

pIC50 (A-375 (human melanoma))	pIC50 (HEP-3B (human hepatoma))	Structure (SMILES)	inhibition at 0.14 µg/mL (A-375 [1])	inhibition at 0.01 µg/mL (A-375 [2])	inhibition at 0.14 µg/mL [3]	inhibition at 11.11 µg/mL (A-375 [4])	inhibition at 33.33 µg/mL (A-375 [5])	inhibition at 0.02 µg/mL [6]	inhibition at 0.05 µg/mL (A-375 [7])	inhibition at 11.11 µg/mL [8]	inhibition at 3.7 µg/mL (A-375 [9])	inhibition at 0.41 µg/mL [10]	inhibition at 0.01 µg/mL [11]	inhibition at 100 µg/mL (A-375 [12])	inhibition at 0.41 µg/mL (A-375 [13])	inhibition at 0.05 µg/mL [14]	inhibition at 3.7 µg/mL [15]	inhibition at 1.23 µg/mL (A-375 [16])	inhibition at 0.02 µg/mL (A-375 [17])	inhibition at 1.23 µg/mL [18]	further results
4.84	< 4.00	COc1ccc2nc(C(=O)Nc3c(F)cc(-c4cccc(F)c4)cc3F)c(C)c(C(=O)O)c2c1	2.06%	0.05%	0.02%	35.2%	44.5%	-0.57%	1.05%	2.34%	24.6%	0.68%	-0.68%	58.7%	3.87%	-0.66%	1.62%	10.2%	0.13%	1.05%	Retention_time [19]: 6.9 min; inhibition at 100 µg/mL [20]: 28.3%; inhibition at 33.33 µg/mL [21]: 7.24%
4.88	5.20	COc1cccc2c1C(=O)c1c(O)c3c(c(O)c1C2=O)C[C@@](O)(C(=O)CO)C[C@@H]3O[C@H]1C[C@H](N)[C@H](O)[C@H](C)O1 [DOXORUBICIN]	-18.5%	-35.6%	3.35%	50.6%	69.9%	0.95%	-27.6%	30.1%	11.6%	11.4%	0.25%	88.4%	-12.5%	1.56%	24.2%	-10.3%	30.2%	18.4%	inhibition at 100 µg/mL [20]: 76.3%; inhibition at 33.33 µg/mL [21]: 32.3%
4.77	4.24	CCc1ccc2nc(C(=O)Nc3c(F)cc(-c4cccc(F)c4)cc3F)c(C)c(C(=O)O)c2c1	2.45%	-0.45%	0.68%	38.9%	47.1%	-0.05%	0.95%	27.2%	26.7%	1.68%	-0.25%	71.3%	6.12%	0%	15.2%	17.7%	-0.12%	4.52%	Retention_time [19]: 6.8 min; inhibition at 100 µg/mL [20]: 64.3%; inhibition at 33.33 µg/mL [21]: 36.2%
4.50	4.58	Cc1ccc2nc(C(=O)Nc3c(F)cc(-c4cccc(F)c4)cc3F)c(C)c(C(=O)O)c2c1	0.98%	-1.05%	6.34%	19.2%	26.3%	1.05%	0.35%	35.6%	9.25%	15.2%	0.36%	37.3%	1.53%	2.11%	31.3%	3.65%	0.02%	21.3%	Retention_time [19]: 7 min; inhibition at 100 µg/mL [20]: 75.2%; inhibition at 33.33 µg/mL [21]: 41.2%

Reference: ChEMBL document CHEMBL3286357, “Design, synthesis and pharmacological evaluation of novel substituted quinoline-2-carboxamide derivatives as human dihydroorotate dehydrogenase (hDHODH) inhibitors and anticancer agents” (Eur J Med Chem, 2014)
